Sampled rows, rich in hits. Any-hit rate of the full collection: about 3%.
PLC-beta3 inh – PLC-beta3 (human) inhibition, primary screen; AID 720704; Purified PLC-beta3, fluorogenic substrate, fluorescence; inhibition, % at 12.2 µM; hit rate 0.18% among 370,000; in the data active means inhibition above about 11%
DDE Tn6 FP inh – disrupts Tn6 cyclic peptide binding to fibrin D-Dimer-E complex; P02675; hit rate 0.21% among 370,000; Fibrin DD(E) TRITC-Tn6 fluorescence polarization displacement; inhibition, % at 8.3 µM;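 active means inhibition above a per-campaign cutoff: mean of compounds within control limits plus 3 SD, cut at about 15% in these data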
PLC-gamma1 inh – blocks human PLC-gamma1 enzyme activity | hit rate 0.84% among 370,000 | AID 720700 | inhibition, % at 12.2 µM | purified PLC-gamma1, fluorogenic substrate, fluorescence; in the data active means inhibition above about 9.5%
DDE Tn7 FP inh – disrupts Tn7 cyclic peptide binding to fibrin D-Dimer-E complex; FP displacement of FITC-Tn7 peptide from fibrin DD(E); 0% = median of compound wells per plate; P02675; hit rate 0.13% among 370,000; AID 720508; inhibition, % at 8.3 µM;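 active means inhibition above the mean of compounds falling within the control limits plus 3 SD of them, cut at about 14% in these data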
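assay system = human clot-derived fibrin DD(E) complex | quantity = Fibrin-DD(E) at 2 µM final | timing = 10 min preincubation, 3 h with tracer, room temperature | signal = fluorescence polarization | measure = percent inhibition | benchmarks = high control wells with 10 µM unlabelled Aha-Tn7 peptide (full inhibition) | replicates = singlicate testing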
NRP1-CendR mod – NRP-1/CendR interaction modulation | O14786 | FAM-RPARPAR peptide binding to NRP-1, fluorescence polarization | inhibition, % at 25 µM | hit rate 0.85% among 360,000;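 active means inhibition or corrected inhibition above about 18%, plus a signal ratio from 0.5 to 1.5, limit read from the data, passing the limit was not always enough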
KLK7 zymogen act – proKLK7 (human) activation, primary screen; P49862; purified proKLK7, EDANS-DABCYL substrate fluorescence; 100% is mature enzyme control, 0% vehicle; activation, % at 7 µM; hit rate 0.9% among 370,000;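 active means activation above the mean of all tested compounds plus 3 SD, computed per campaign excluding outliers beyond control limits, cut at about 13% in these data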
DDE Tn7 confirm – DD(E)-Tn7 binding inhibition, FP confirmation; shares compounds with DDE Tn7 FP inh; FP displacement of TRITC-Tn7 peptide from DD(E); 0% set at plate's compound-well median; inhibition, % at 8.3 µM; hit rate 5% among 460; AID 720628;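 active means inhibition above the campaign cutoff, the mean of compounds within control limits plus 3 SD, cut at about 14% in these data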;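 further: displacers lower polarization since freed probe rises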
DDE Tn7 FP ctr – DD(E)-Tn7 binding inhibition, counter-screen; hit rate 3% among 460; shares compounds with DDE Tn7 FP inh; fibrin DD(E), TRITC-Tn7 probe displacement, fluorescence polarization; inhibition, % at 8.3 µM;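 active means inhibition above the cutoff, the mean of compounds lying between the control bounds plus 3 SD of those compounds, cut at about 17% in these data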
Hits are given with their value; . = inactive; / = not tested or not shown.

SMILES	PLC-beta3 inh	DDE Tn6 FP inh	PLC-gamma1 inh	DDE Tn7 FP inh	NRP1-CendR mod	KLK7 zymogen act	DDE Tn7 confirm	DDE Tn7 FP ctr
COc1ccc2c(Cl)c(C(=O)N/N=C3\CCCC(=O)C3)sc2c1	.	.	.	32.1	.	.	.	.
COC(=O)/C=C/C(=O)Nc1cccc(C(F)(F)F)c1	.	.	.	14.0	.	.	.	.
CCN(C(=O)COC(=O)c1cc(Cl)ccc1OC)c1c(N)n(Cc2ccccc2)c(=O)[nH]c1=O	.	.	.	14	.	.	.	.
CC(C)CC1c2[nH]c3ccccc3c2CCN1C(=O)CCC(=O)N(C)C (configuration not stated)	.	.	.	15.4	.	.	.	.
O=C(Nc1ccc(Cl)cc1)O[C@@H]1CC[C@@]23CCCN2C(=O)CCC[C@H]3C1	.	.	.	.	/	/	/	/
c1ccc(-c2ccc(CNC3CC3)cc2)cc1	.	.	.	14.0	.	.	.	.
Cc1cc(NS(=O)(=O)c2ccc(NC(=O)Cc3ccc([N+](=O)[O-])cc3)cc2)no1	.	.	.	13.8	.	.	.	.
COc1ccccc1-c1nnc(SCC(=O)O)n1-c1ccccc1	.	.	.	.	.	.	/	/
Cn1cnc([N+](=O)[O-])c1Sc1nnc(-c2ccccc2)c(-c2ccccc2)n1	.	.	.	.	/	.	/	/
O=C(NC(=O)c1ccc(C(F)(F)F)cc1)Nc1ccc(-c2cnco2)cc1	.	.	.	14	.	.	.	.
CCNc1nc2c(c(=O)[nH]c(=O)n2C)n1CC(C)C	.	.	.	.	.	.	/	/
C=CCCC1(CCC)C(=O)/C(=C(\O)c2ccccc2)C(=O)C(CCC)=C1OC (configuration not stated)	.	.	.	.	/	.	/	/
O=C1NC(=S)N/C1=C\c1cccnc1	.	.	.	.	.	.	/	/
O=C(OCc1cc2ccccc2[nH]c1=O)c1ccccc1	.	.	.	.	.	.	/	/
Nc1nc(N2C(=O)C3CC=CCC3C2=O)nn1-c1ccccc1 (configuration not stated)	.	.	.	16.3	.	.	.	.
O=[N+]([O-])c1ccc(CP(=O)(c2ccccc2)c2ccccc2)cc1	.	.	.	14.2	.	.	.	.
Cc1ccc(CN2CCN(Cc3ccncc3)CC2CCO)o1 (configuration not stated)	.	.	.	.	.	.	/	/
CCCN1CCC(=O)N([C@H](CSc2ccccc2)CC(C)C)CC1	.	.	.	.	.	.	/	/
COc1ccc(N2C(=O)NC3CC2(C)Oc2ccccc23)cc1 (configuration not stated)	.	.	.	16	.	.	.	.
CCCS(=O)(=O)n1nc(-c2ccc(C)cc2)cc1N	.	.	.	13.9	.	.	.	.
CCN(CC)C(=O)N1CCN(C)CC1	.	.	.	14.7	.	.	.	.
O=C(NCC1CCCO1)c1nn2c(c1Cl)NC(c1ccc(F)cc1)CC2C(F)(F)F (configuration not stated)	.	.	.	.	.	.	/	/
Cc1ccc(S(=O)(=O)NC(CC(C)C)C(=O)N2CCCC2)cc1 (configuration not stated)	.	.	.	.	.	.	/	/

From PubChem BioAssay
